Test results from PubChem BioAssay.
The source made the active and inactive calls. Rule as the data show it, unless noted: active = inhibition above about 30%; inactive = the rest.

Experiments:
[1] = Her2 expression decrease, cell viability multiplex – SKBR3 breast tumor cells, AlphaScreen, ATP viability, primary screen (AID 461;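 active = Her2 level under about 52% in both replicate screens, with viability over 70% of control, limit read from the data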;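 as to Her2 level: lower value means less Her2 protein in the cells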;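 as to viability: percent of carrier control wells set as 100% viability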); conditions: SKBR3 Her2 protein level, 18-24 h, measured here: SKBR3 viability, ATP luminescence, at 10 µM
[2] = target: Receptor tyrosine-protein kinase erbB-2 (Homo sapiens) (UniProt P04626); test: as above; conditions: 18-24 h, at 10 µM, stronger effect = lower value
[3] = reduced viability of SK-BR-3 breast cancer cells – cell-based, 24 h, human, pilot screen (AID 572;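 active = viability at or below 10% of carrier control in both of two separate runs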;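 also: compound exposure lasted between 18 and 24 h rather than exactly 24 h; 100% = carrier-treated control wells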); conditions: SK-BR-3 viability, CellTiter-Glo luminescence, at 10 µM, stronger effect = lower value
[4] = HUVEC growth inhibition – cell-based, human, primary screen (AID 575;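 active = viability at or below 30% in both replicate assays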;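 also: 100% = median of untreated cell wells with 0.1% DMSO on each plate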); conditions: HUVEC proliferation, CellTiter-Glo luminescence, 72 h; at 10 µM; stronger effect = lower value
Outline: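 Test system – primary HUVEC, no more than 12 passages · Dosing – one dose, 10 µM final, 0.1% DMSO · Times – 72 h treatment at 37 °C · Measured by – ATP-based CellTiter-Glo luminescent read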

[5] = H69AR cell proliferation blockers – human, duplicate replicates, primary screen (AID 580;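 active = viability at or under a set limit in both replicates, limit being median viability minus 3 SD, cut at about 48% in these data, passing the limit was not always enough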;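 also: 100% = mean luminescence of untreated wells and 0% = no signal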); conditions: H69AR lung tumor cells viability, ATP luminescence, 72 h; at 10 µM; stronger effect = lower value
[6] = MRP1 drug-resistance reversers in H69AR cells – cell-based, doxorubicin co-treatment, pilot screen (AID 601;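 active = viability loss from added drug above about 55%, and viability with drug at most 40%, in both replicates, limit read from the data, passing the limit was not always enough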); conditions: CellTiter-Glo, 72 h, at 10 µM; for differential viability (reversal): stronger effect = higher value
[7] = yeast transport mutant growth inhibition pilot in 384-well plates, post-Golgi transport modulator project (AID 636; in the data active = inhibition above about 31%); conditions: absorbance 615 nm, about 18 h, stronger effect = higher value
[8] = growth suppression of yeast trafficking mutant, preliminary HTS, modulators of trafficking downstream of Golgi apparatus project, 1536-format plate, OD 615 nm (AID 637); conditions: yeast transport mutant growth, absorbance 615 nm, 18 h; stronger effect = higher value
[9] = H69AR cells + 2 uM doxorubicin, measured here: viability with 2 uM doxorubicin, stronger effect = lower value
[10] = H69AR cells, compound alone cytotoxicity

Receptor tyrosine-protein kinase erbB-2 (Homo sapiens), sequence (P04626 whole entry, looked up): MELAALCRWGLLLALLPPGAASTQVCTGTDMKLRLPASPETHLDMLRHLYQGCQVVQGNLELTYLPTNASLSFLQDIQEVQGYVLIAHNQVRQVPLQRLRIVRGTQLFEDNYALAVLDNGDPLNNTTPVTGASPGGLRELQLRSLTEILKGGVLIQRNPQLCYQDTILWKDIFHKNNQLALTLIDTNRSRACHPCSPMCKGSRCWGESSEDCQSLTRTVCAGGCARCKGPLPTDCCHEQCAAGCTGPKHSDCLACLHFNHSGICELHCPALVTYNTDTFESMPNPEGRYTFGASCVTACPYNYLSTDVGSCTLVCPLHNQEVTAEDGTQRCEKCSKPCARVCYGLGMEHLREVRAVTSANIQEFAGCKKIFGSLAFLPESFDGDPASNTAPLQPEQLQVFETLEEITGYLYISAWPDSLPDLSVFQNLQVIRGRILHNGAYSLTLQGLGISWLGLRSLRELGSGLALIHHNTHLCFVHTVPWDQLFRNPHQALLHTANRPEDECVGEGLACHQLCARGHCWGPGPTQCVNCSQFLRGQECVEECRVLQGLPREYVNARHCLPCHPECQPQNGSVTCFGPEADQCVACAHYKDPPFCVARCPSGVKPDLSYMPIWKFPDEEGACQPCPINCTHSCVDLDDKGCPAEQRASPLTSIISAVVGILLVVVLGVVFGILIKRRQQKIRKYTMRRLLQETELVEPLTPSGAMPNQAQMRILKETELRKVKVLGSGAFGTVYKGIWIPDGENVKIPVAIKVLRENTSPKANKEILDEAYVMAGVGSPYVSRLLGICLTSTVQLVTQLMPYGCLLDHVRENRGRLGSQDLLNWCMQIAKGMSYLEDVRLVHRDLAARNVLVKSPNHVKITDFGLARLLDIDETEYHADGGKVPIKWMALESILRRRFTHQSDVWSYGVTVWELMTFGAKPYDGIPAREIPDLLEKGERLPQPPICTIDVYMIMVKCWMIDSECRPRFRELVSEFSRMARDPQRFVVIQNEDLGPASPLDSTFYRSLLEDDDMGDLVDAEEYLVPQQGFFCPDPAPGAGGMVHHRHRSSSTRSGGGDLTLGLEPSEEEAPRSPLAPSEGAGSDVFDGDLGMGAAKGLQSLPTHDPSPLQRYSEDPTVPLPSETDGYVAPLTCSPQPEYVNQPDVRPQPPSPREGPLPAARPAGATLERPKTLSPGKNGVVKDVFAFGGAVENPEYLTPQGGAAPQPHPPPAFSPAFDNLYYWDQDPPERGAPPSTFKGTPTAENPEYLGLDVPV

Structure (SMILES) | viability [1] [%] | Her2 level [2] | viability [3] | viability [4] | viability [5] | differential viability (reversal) ([6]; H69AR cells + 2 uM doxorubicin) | viability [6, 9] [%] | viability [6, 10] [%] | inhibition [7] | inhibition [8]
Cc1c(C(=O)N2CCCC2)sc(NC(=O)c2cccs2)c1C#N | 106 | 91.5% (inactive) | 106% (inactive) | 98.1% (inactive) | 89.9% (inactive) | -0.35% (inactive) | 90.2 | 89.9 | -3.6% (inactive) | -5.81% (inactive)
COc1ccc(C2=NO[C@@H]3C(=O)N(c4ccc5c(c4)OCCO5)C(=O)[C@H]23)cc1OC | 85 | 112% (inactive) | 85% (inactive) | 81.7% (inactive) | 80.3% (inactive) | -6.85% (inactive) | 87.1 | 80.3 | 2.34% (inactive) | -5.08% (inactive)
CCOc1ccccc1CNC(=O)CCN1C(=O)COc2ccccc21 | 104 | 110% (inactive) | 104% (inactive) | 88.8% (inactive) | 92.9% (inactive) | 3.42% (inactive) | 89.5 | 92.9 | -1.15% (inactive) | -7% (inactive)
COc1ccc(CCNC(=O)c2cnc3scc(C)n3c2=O)cc1OC | 78 | 89% (inactive) | 78% (inactive) | 90.4% (inactive) | 94.8% (inactive) | 1.87% (inactive) | 92.9 | 94.8 | -6.27% (inactive) | 2% (inactive)
CCSc1nc(C)nc2c1oc1ccccc12 | 78.5 | 82% (inactive) | 78.5% (inactive) | 92.6% (inactive) | 97.7% (inactive) | 10% (inactive) | 87.7 | 97.7 | -4.67% (inactive) | -5.74% (inactive)
Cc1cc(SCC(N)=O)nc(SCC(=O)c2ccccc2)n1 | 92.5 | 89% (inactive) | 92.5% (inactive) | 106% (inactive) | 99.8% (inactive) | 10.1% (inactive) | 89.7 | 99.8 | -0.53% (inactive) | -5.08% (inactive)
COc1ccc(-n2c(SCC#N)nc3ccccc3c2=O)cc1 | 77 | 106% (inactive) | 77% (inactive) | 93.5% (inactive) | 96.4% (inactive) | -12.8% (inactive) | 109 | 96.4 | 5.06% (inactive) | 3.28% (inactive)
CCOc1ccccc1NC(=O)C1CCCN1C(=O)OCc1ccccc1 (stereo not given) | 84.5 | 93.5% (inactive) | 84.5% (inactive) | 111% (inactive) | 87.6% (inactive) | 2.29% (inactive) | 85.3 | 87.6 | -1.71% (inactive) | -10% (inactive)
Cc1ccc(C)c(/C(O)=C2\C(=O)C(=O)N(CCCN3CCOCC3)C2c2cccnc2)c1 (stereo not given) | 99 | 101% (inactive) | 99% (inactive) | 91.4% (inactive) | 90.2% (inactive) | -5.11% (inactive) | 95.3 | 90.2 | -3.59% (inactive) | -2.33% (inactive)
CCOc1nc(SCCOc2ccccc2)nc(N(C)C)n1 | 96 | 115% (inactive) | 96% (inactive) | 72.4% (inactive) | 107% (inactive) | 4.17% (inactive) | 102 | 107 | -1.84% (inactive) | -3.5% (inactive)
Cc1ccc(NC(=O)CSc2nnc(-c3ccncc3)n2C)cc1C | 90 | 117% (inactive) | 90% (inactive) | 110% (inactive) | 92.2% (inactive) | 3.42% (inactive) | 88.8 | 92.2 | 1.08% (inactive) | 25.9% (inactive)
COc1ccccc1-c1noc(-c2cccnc2)n1 | 94 | 102% (inactive) | 94% (inactive) | 117% (inactive) | 92.3% (inactive) | 0.91% (inactive) | 91.4 | 92.3 | -2.89% (inactive) | -0.66% (inactive)
Cc1ccc(-c2cc(C(F)(F)F)n3ncc(C(=O)O)c3n2)cc1 | 91 | 90.5% (inactive) | 91% (inactive) | 113% (inactive) | 99.7% (inactive) | 7.33% (inactive) | 92.4 | 99.7 | -7.87% (inactive) | 0.48% (inactive)
O=C(NCc1ccc2c(c1)OCO2)c1cc2n(n1)C(C(F)(F)F)CC(c1ccc3c(c1)OCO3)N2 (stereo not given) | 98 | 82% (inactive) | 98% (inactive) | 73.8% (inactive) | 84.2% (inactive) | 9.51% (inactive) | 74.7 | 84.2 | -2.89% (inactive) | 5% (inactive)
COc1ccc(Cl)cc1C(=O)n1nc(C)cc1C | 104 | 112% (inactive) | 104% (inactive) | 93% (inactive) | 94.6% (inactive) | 1.56% (inactive) | 93 | 94.6 | 2.43% (inactive) | 9.17% (inactive)
O=C(Nc1ccncc1)c1cncc(Br)c1 | 78 | 95.5% (inactive) | 78% (inactive) | 114% (inactive) | 100% (inactive) | 4.04% (inactive) | 96.4 | 100 | -2.57% (inactive) | 1.5% (inactive)

Structure (SMILES) | viability [1] [%] | Her2 level [2] | viability [3] | viability [4] | viability [5] | differential viability (reversal) ([6]; H69AR cells + 2 uM doxorubicin) | viability [6, 9] [%] | viability [6, 10] [%] | inhibition [7] | inhibition [8]
O=C(Nc1ccc2c(c1)OCO2)c1nn(-c2ccccc2)c(=O)c2ccccc12 | 108 | 81% (inactive) | 108% (inactive) | 72.8% (inactive) | 74.7% (inactive) | -4.67% (inactive) | 79.4 | 74.7 | -1.43% (inactive) | 1.75% (inactive)
CCOC(=O)c1c(NC(=O)c2cccs2)sc(C)c1C | 77 | 83.5% (inactive) | 77% (inactive) | 67.8% (inactive) | 86.2% (inactive) | 2.64% (inactive) | 83.6 | 86.2 | -5.33% (inactive) | -0.16% (inactive)
Cc1cccc(Nc2nc(N)nc(CN3CCC(C(N)=O)CC3)n2)c1C | 89 | 89% (inactive) | 89% (inactive) | 105% (inactive) | 98.1% (inactive) | 12.8% (inactive) | 85.2 | 98.1 | -5.58% (inactive) | -3.49% (inactive)
Cc1ccc(-c2nn(C)c(=O)c3ccccc23)cc1S(=O)(=O)N1CCOCC1 | 77 | 83% (inactive) | 77% (inactive) | 83.8% (inactive) | 92.8% (inactive) | 16% (inactive) | 76.8 | 92.8 | -5.07% (inactive) | -3.06% (inactive)
COc1ccc2c(c1)n([O-])c1c([n+]2=O)CCC1 | 110 | 91.5% (inactive) | 110% (inactive) | 109% (inactive) | 100% (inactive) | -6% (inactive) | 106 | 100 | -1.18% (inactive) | -4.55% (inactive)
c1ccc(CCc2nc(-c3cccnc3)no2)cc1 | 86.5 | 73% (inactive) | 86.5% (inactive) | 108% (inactive) | 92.9% (inactive) | 1.11% (inactive) | 91.8 | 92.9 | -4.27% (inactive) | 1.31% (inactive)
CCCCn1cnc2c(cnn2-c2ccc(Cl)cc2)c1=O | 94.5 | 87% (inactive) | 94.5% (inactive) | 99.4% (inactive) | 86.1% (inactive) | -1.77% (inactive) | 87.9 | 86.1 | -3.55% (inactive) | 2.91% (inactive)
CSCSC1=C(C#N)C(c2ccc(Cl)cc2)C(C(C)=O)=C(C)N1 (stereo not given) | 106 | 94.5% (inactive) | 106% (inactive) | 64.3% (inactive) | 75.2% (inactive) | -5.35% (inactive) | 80.6 | 75.2 | -5.32% (inactive) | 1.31% (inactive)
CCOC(=O)c1[nH]c(C)c(C(=O)N(C)C)c1C | 110 | 88.5% (inactive) | 110% (inactive) | 103% (inactive) | 95.6% (inactive) | -0.97% (inactive) | 96.6 | 95.6 | -5.79% (inactive) | -7.3% (inactive)
O=C(C1CCCO1)N1CCN(Cc2nc3ccccc3c(=O)[nH]2)CC1 (stereo not given) | 91.5 | 92% (inactive) | 91.5% (inactive) | 96.3% (inactive) | 94.9% (inactive) | -10% (inactive) | 105 | 94.9 | -7.16% (inactive) | 0.16% (inactive)
CC(=O)N(CCN(C(C)=O)c1ccccc1)c1ccccc1 | 105 | 93% (inactive) | 105% (inactive) | 88.8% (inactive) | 91.7% (inactive) | 11.7% (inactive) | 80 | 91.7 | -1.95% (inactive) | -1.64% (inactive)
O=C(CCCCCn1c(SCc2ccncc2)nc2ccccc2c1=O)NCc1ccco1 | 80.5 | 70.5% (inactive) | 80.5% (inactive) | 96.9% (inactive) | 74.6% (inactive) | -13% (inactive) | 87.6 | 74.6 | -1.18% (inactive) | -5.71% (inactive)
Cc1cc(N2CCN(c3ccccn3)CC2)n2nc(C)nc2n1 | 102 | 114% (inactive) | 102% (inactive) | 90.2% (inactive) | 87.4% (inactive) | -7.31% (inactive) | 94.7 | 87.4 | -4.23% (inactive) | -7% (inactive)
Cn1c(SCC(=O)Nc2ccc3c(c2)OCO3)nnc1-c1cnccn1 | 106 | 82.5% (inactive) | 106% (inactive) | 93.5% (inactive) | 94.6% (inactive) | 6.5% (inactive) | 88.1 | 94.6 | -6.05% (inactive) | 2.33% (inactive)
Cn1c(=O)c2c(nc(NCCCO)n2CCc2ccccc2)n(C)c1=O | 94 | 138% (inactive) | 94% (inactive) | 93.7% (inactive) | 87.1% (inactive) | -2.35% (inactive) | 89.4 | 87.1 | 5.45% (inactive) | -2.83% (inactive)
CN1C(=S)SC(C)(NO)C1(C)C (stereo not given) | 90 | 95.5% (inactive) | 90% (inactive) | 97% (inactive) | 104% (inactive) | 5.95% (inactive) | 98.4 | 104 | -0.27% (inactive) | -9.52% (inactive)
